Source: ChEMBL document CHEMBL3091318, “Potent and broad-spectrum antibacterial activity of indole-based bisamidine antibiotics: synthesis and SAR of novel analogs of MBX 1066 and MBX 1090” (2013)
Values after ≈ are worked out from the molar mass of the structure shown.

Tests used:
Assay type in all cases: functional
Escherichia coli [1] = assay: Antimicrobial activity against TolC efflux-deficient Escherichia coli K-12 after 16 to 20 hrs by broth microdilution method
Summary of the method: (§1)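 CLSI broth microdilution. Log-phase cultures grown in cation-adjusted Mueller–Hinton broth and seeded at 1×10^5 CFU/mL. Plates incubated at 37 °C with shaking for 16–20 h. DMSO stocks of compound were diluted into medium to 1% DMSO final. Growth was read as OD600. MIC (μg/ml) is the lowest concentration with no apparent growth, averaged over at least 3 assays.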

Escherichia coli [2] = assay: Antimicrobial activity against efflux pump-positive Escherichia coli K-12 after 16 to 20 hrs by broth microdilution method; summary of the method: as §1
Pseudomonas aeruginosa [3] = assay: Antimicrobial activity against efflux pump mexAB-oprM-deficient Pseudomonas aeruginosa PAO1 after 16 to 20 hrs by broth microdilution method; summary of the method: as §1
Enterococcus faecalis [4] = assay: Antimicrobial activity vancomycin-resistant Enterococcus faecalis ATCC 51575 after 16 to 20 hrs by broth microdilution method
Summary of the method: (§2)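 CLSI broth microdilution. Log-phase cultures in cation-adjusted Mueller–Hinton broth were seeded at 1×10^5 CFU/mL and incubated at 37 °C with shaking for 16–20 h. Compounds were diluted from DMSO stocks to a final 1% DMSO. Growth was read as OD600, and MIC was taken as the lowest concentration with no apparent growth. At least 3 runs were done, and the average MIC is reported in μg/ml.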

Staphylococcus aureus [5] = assay: Antimicrobial activity against Staphylococcus aureus ATCC 25923 after 16 to 20 hrs by broth microdilution method; summary of the method: as §2
Staphylococcus aureus [6] = assay: Antimicrobial activity methicillin-resistant against Staphylococcus aureus clinical isolate 1094 after 16 to 20 hrs by broth microdilution method
Enterococcus faecalis [7] = assay: Antimicrobial activity Enterococcus faecalis ATCC 29212 after 16 to 20 hrs by broth microdilution method; summary of the method: as §1
Bacillus anthracis = assay: Antimicrobial activity against Bacillus anthracis Sterne after 16 to 20 hrs by broth microdilution method; summary of the method: as §2
Pseudomonas aeruginosa [8] = assay: Antimicrobial activity against efflux pump-positive Pseudomonas aeruginosa PAO1 ATCC BAA-47 after 16 to 20 hrs by broth microdilution method; summary of the method: as §1
Acinetobacter baumannii = assay: Antimicrobial activity against Acinetobacter baumannii ATCC 19606 after 16 to 20 hrs by broth microdilution method; summary of the method: as §1
Haemophilus influenzae = assay: Antimicrobial activity against Haemophilus influenzae ATCC 10211 after 16 to 20 hrs by broth microdilution method
Summary of the method: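 Broth microdilution per CLSI in Haemophilus Test Medium at 37 °C under 5% CO₂ for 16–20 h, seeded at 1×10^5 CFU/mL. Compound was added from DMSO stocks to 1% DMSO final. Growth was read as OD600. MIC (μg/ml) is the lowest concentration without apparent growth, averaged from at least 3 runs.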

Klebsiella pneumoniae = assay: Antimicrobial activity against Klebsiella pneumoniae ATCC 13882 after 16 to 20 hrs by broth microdilution method; summary of the method: as §1

| SMILES | MIC (Escherichia coli [1]) | MIC (Escherichia coli [2]) | MIC (Pseudomonas aeruginosa [3]) | MIC (Enterococcus faecalis [4]) | MIC (Staphylococcus aureus [5]) | MIC (Staphylococcus aureus [6]) | MIC (Enterococcus faecalis [7]) | MIC (Bacillus anthracis) | MIC (Pseudomonas aeruginosa [8]) | MIC (Acinetobacter baumannii) | MIC (Haemophilus influenzae) | MIC (Klebsiella pneumoniae) |
| --- | --- | --- | --- | --- | --- | --- | --- | --- | --- | --- | --- | --- |
| CC1(C)CN=C(c2ccc3cc(-c4ccc(-c5cc6ccc(C7=NCC(C)(C)CN7)cc6[nH]5)cc4)[nH]c3c2)NC1.O=C(O)C(F)(F)F | 0.63 µg/mL | 0.63 µg/mL | 40 µg/mL | 0.63 µg/mL | 0.31 µg/mL | 0.31 µg/mL | 0.31 µg/mL | 0.31 µg/mL | 10 µg/mL | > 80 µg/mL | 2.5 µg/mL | 0.63 µg/mL |
| CC(=O)O.c1cc2cc(-c3ccc(-c4cc5ccc(C6=NCCCN6)cc5[nH]4)nc3)[nH]c2cc1C1=NCCCN1 | 0.16 µg/mL | 0.63 µg/mL | 2.5 µg/mL | 0.16 µg/mL | 0.16 µg/mL | 0.16 µg/mL | 0.63 µg/mL | 0.16 µg/mL | 2.5 µg/mL | 20 µg/mL | 2.5 µg/mL | 5 µg/mL |
| O=C(O)C(F)(F)F.c1cc2cc(-c3ccc(-c4cc5ccc(C6=NCCN6)cc5[nH]4)o3)[nH]c2cc1C1=NCCN1 | 0.63 µg/mL | 20 µg/mL | > 80 µg/mL | > 80 µg/mL | 40 µg/mL | 40 µg/mL | > 80 µg/mL | 5 µg/mL | > 80 µg/mL | > 80 µg/mL |  | > 80 µg/mL |
| O=C(O)c1cn(C2CC2)c2cc(N3CCNCC3)c(F)cc2c1=O [CIPROFLOXACIN] | ≤ 0.02 µg/mL | ≤ 0.02 µg/mL | ≤ 0.02 µg/mL | 0.63 µg/mL (≈ 1.9 µM) | 0.31 µg/mL (≈ 0.936 µM) |  | 1.25 µg/mL (≈ 3.77 µM) | 0.08 µg/mL (≈ 0.241 µM) | 0.63 µg/mL (≈ 1.9 µM) | 1.25 µg/mL (≈ 3.77 µM) | 10 µg/mL (≈ 30.2 µM) | 0.04 µg/mL (≈ 0.121 µM) |
| COC1CN=C(c2ccc3cc(-c4ccc(-c5cc6ccc(C7=NCC(OC)CN7)cc6[nH]5)cc4)[nH]c3c2)NC1.O=C(O)C(F)(F)F (stereo not drawn) | 0.31 µg/mL | 5 µg/mL | 2.5 µg/mL | 0.16 µg/mL | 0.16 µg/mL | 0.16 µg/mL | 0.16 µg/mL | 0.16 µg/mL | 5 µg/mL | > 80 µg/mL |  | 0.63 µg/mL |
| CC(=O)O.c1cc2cc(-c3cnc(-c4cc5ccc(C6=NCCN6)cc5[nH]4)cn3)[nH]c2cc1C1=NCCN1 | 0.63 µg/mL | 20 µg/mL | > 80 µg/mL | 10 µg/mL | 5 µg/mL | 5 µg/mL | 20 µg/mL | 2.5 µg/mL | > 80 µg/mL | > 80 µg/mL |  | 10 µg/mL |
| CC1CN=C(c2ccc3cc(-c4ccc(-c5cc6ccc(C7=NCC(C)CN7)cc6[nH]5)cc4)[nH]c3c2)NC1.O=C(O)C(F)(F)F (stereo not drawn) | 0.16 µg/mL | 0.31 µg/mL | 0.63 µg/mL | 0.08 µg/mL | 0.08 µg/mL | 0.08 µg/mL | 0.16 µg/mL | 0.08 µg/mL | 0.63 µg/mL | 40 µg/mL | 1.25 µg/mL | 0.31 µg/mL |
| NC(=O)c1ccc2cc(-c3ccc(-c4cc5ccc(C(N)=O)cc5[nH]4)cc3)[nH]c2c1 | 5 µg/mL (≈ 12.7 µM) | > 80 µg/mL | > 80 µg/mL | > 80 µg/mL | 2.5 µg/mL (≈ 6.34 µM) | > 80 µg/mL | 10 µg/mL (≈ 25.4 µM) | > 80 µg/mL | > 80 µg/mL | > 80 µg/mL |  | > 80 µg/mL |
| O=C(O)C(F)(F)F.c1cc2cc(-c3ccc(-c4cc5ccc(C6=NCCN6)cc5[nH]4)s3)[nH]c2cc1C1=NCCN1 | 0.31 µg/mL | 0.63 µg/mL | 1.25 µg/mL | 1.25 µg/mL | 0.16 µg/mL | 0.31 µg/mL | 1.25 µg/mL | 0.16 µg/mL | 10 µg/mL | 10 µg/mL | 0.63 µg/mL | 0.63 µg/mL |
| c1cc2cc(CCCc3cc4ccc(C5=NCCCN5)cc4[nH]3)[nH]c2cc1C1=NCCCN1 | 1.25 µg/mL (≈ 2.85 µM) | 80 µg/mL (≈ 182 µM) | > 80 µg/mL | 0.63 µg/mL (≈ 1.44 µM) | 20 µg/mL (≈ 45.6 µM) | 20 µg/mL (≈ 45.6 µM) | 80 µg/mL (≈ 182 µM) | 20 µg/mL (≈ 45.6 µM) | > 80 µg/mL | > 80 µg/mL |  |  |
| Cl.N=C(N)c1ccc2cc(-c3ccc(-c4cc5ccc(C(=N)N)cc5[nH]4)cc3)[nH]c2c1 | 0.16 µg/mL | 0.63 µg/mL |  | 0.16 µg/mL | 0.16 µg/mL | 0.31 µg/mL | 0.04 µg/mL | 0.08 µg/mL | 10 µg/mL | 40 µg/mL |  | 0.63 µg/mL |
| CCOC(=N)c1ccc2cc(-c3ccc(-c4cc5ccc(C(=N)OCC)cc5[nH]4)cc3)[nH]c2c1.Cl |  |  | > 80 µg/mL | 10 µg/mL | 0.63 µg/mL | 5 µg/mL | 2.5 µg/mL | 2.5 µg/mL | > 80 µg/mL |  |  | > 80 µg/mL |
| c1cc2cc(CCCCc3cc4ccc(C5=NCCCN5)cc4[nH]3)[nH]c2cc1C1=NCCCN1 | 0.16 µg/mL (≈ 0.354 µM) | 1.25 µg/mL (≈ 2.76 µM) | 40 µg/mL (≈ 88.4 µM) | 0.31 µg/mL (≈ 0.685 µM) | 0.63 µg/mL (≈ 1.39 µM) | 1.25 µg/mL (≈ 2.76 µM) | 2.5 µg/mL (≈ 5.52 µM) | 1.25 µg/mL (≈ 2.76 µM) | 40 µg/mL (≈ 88.4 µM) | > 80 µg/mL |  |  |
| FC1CN=C(c2ccc3cc(-c4ccc(-c5cc6ccc(C7=NCC(F)CN7)cc6[nH]5)cc4)[nH]c3c2)NC1.O=C(O)C(F)(F)F (stereo not drawn) | 0.31 µg/mL | 0.63 µg/mL | 0.31 µg/mL | 0.08 µg/mL | 0.08 µg/mL | 0.16 µg/mL | 0.16 µg/mL | 0.08 µg/mL | 1.25 µg/mL | 40 µg/mL |  | 0.31 µg/mL |
| O=C(O)C(F)(F)F.OC1CN=C(c2ccc3cc(-c4ccc(-c5cc6ccc(C7=NCC(O)CN7)cc6[nH]5)cc4)[nH]c3c2)NC1 (stereo not drawn) | 0.63 µg/mL | 1.25 µg/mL | 0.31 µg/mL | 0.63 µg/mL | 0.31 µg/mL | 0.31 µg/mL | 0.16 µg/mL | 0.16 µg/mL | 1.25 µg/mL | > 80 µg/mL | 1.25 µg/mL | 0.63 µg/mL |
| CC(=O)O.c1cc2cc(-c3cnc(-c4cc5ccc(C6=NCCCN6)cc5[nH]4)cn3)[nH]c2cc1C1=NCCCN1 | 0.31 µg/mL | 2.5 µg/mL | 5 µg/mL | 0.31 µg/mL | 0.31 µg/mL | 0.31 µg/mL | 0.31 µg/mL | 0.16 µg/mL | 5 µg/mL | > 80 µg/mL |  | 1.25 µg/mL |
| CC(=O)O.c1cc2cc(-c3ccc(-c4cc5ccc(C6=NCCN6)cc5[nH]4)nc3)[nH]c2cc1C1=NCCN1 | 0.63 µg/mL | 2.5 µg/mL | > 80 µg/mL | 0.31 µg/mL | 0.31 µg/mL | 0.31 µg/mL | 0.31 µg/mL | 0.31 µg/mL | > 80 µg/mL | > 80 µg/mL |  | 2.5 µg/mL |
| NCc1ccc2cc(-c3ccc(-c4cc5ccc(CN)cc5[nH]4)cc3)[nH]c2c1.O=C(O)C(F)(F)F | 1.25 µg/mL | 5 µg/mL | 40 µg/mL | 1.25 µg/mL | 0.63 µg/mL | 1.25 µg/mL | 1.25 µg/mL | 1.25 µg/mL | 40 µg/mL | > 80 µg/mL |  | 2.5 µg/mL |
| O=C(O)C(F)(F)F.c1cc2cc(CCc3cc4ccc(C5=NCCCN5)cc4[nH]3)[nH]c2cc1C1=NCCCN1 | 0.31 µg/mL | 2.5 µg/mL | 10 µg/mL | 2.5 µg/mL | 0.63 µg/mL | 1.25 µg/mL | 5 µg/mL | 0.63 µg/mL | 10 µg/mL | 80 µg/mL |  |  |
| CC(=O)O.c1cc2cc(-c3ccc(-c4cc5ccc(C6=NCCCN6)cc5[nH]4)s3)[nH]c2cc1C1=NCCCN1 | 0.31 µg/mL | 0.63 µg/mL | 1.25 µg/mL | 0.16 µg/mL | 0.08 µg/mL | 0.16 µg/mL | 0.16 µg/mL | 0.16 µg/mL | 5 µg/mL | 5 µg/mL |  | 0.63 µg/mL |
| N/C(=N\O)c1ccc2cc(-c3ccc(-c4cc5ccc(/C(N)=N\O)cc5[nH]4)cc3)[nH]c2c1 | 0.63 µg/mL (≈ 1.48 µM) | > 80 µg/mL | > 80 µg/mL | 1.25 µg/mL (≈ 2.94 µM) | 0.31 µg/mL (≈ 0.73 µM) | 1.25 µg/mL (≈ 2.94 µM) | 2.5 µg/mL (≈ 5.89 µM) | 0.16 µg/mL (≈ 0.377 µM) | > 80 µg/mL |  |  | > 80 µg/mL |
| Cl.N/N=C(/N)c1ccc2cc(-c3ccc(-c4cc5ccc(/C(N)=N\N)cc5[nH]4)cc3)[nH]c2c1 | 0.63 µg/mL | 2.5 µg/mL |  | 0.63 µg/mL | 0.63 µg/mL | 1.25 µg/mL | 0.63 µg/mL | 0.31 µg/mL | 10 µg/mL | > 80 µg/mL |  | 1.25 µg/mL |
